Data reported in ChEMBL document CHEMBL4196071, “Discovery of tetrahydrocarbazoles with potent hypoglycemic and hypolipemic activities” (Eur J Med Chem, 2018).
The source made the active and inactive calls. The rule behind the calls is not given here.

How the values were obtained:
[1] = molecular target: T1, AMP-activated protein kinase, AMPK (Homo sapiens) (UniProt P54646+O43741+P54619+Q9UGJ0+Q9Y478+Q13131+Q9UGI9); assay: Activation of AMPK in human HepG2 cells assessed as induction of glucose consumption at 10 uM treated over 24 hrs by glucose oxidase method relative to control; type: cell-based
Outline: (§1)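 HepG2 cells kept in DMEM (25 mM D-glucose) with 10% serum at 37 °C, 5% CO2. At 80-90% confluence the medium was switched to serum-free RPMI-1640 with 11.1 mM glucose and 0.2% BSA. Compounds in DMSO (0.5% v/v vehicle control) were given for 24 h. Medium glucose was read by glucose oxidase; consumption = cell-free blank wells minus cell wells. Student's t test against control.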

[2] = molecular target: T1, AMP-activated protein kinase, AMPK (Homo sapiens); assay: Activation of AMPK in human HepG2 cells assessed as induction of glucose consumption at 1 mM treated over 24 hrs by glucose oxidase method relative to control; type: cell-based; outline: as §1
[3] = molecular target: T1, AMP-activated protein kinase, AMPK (Homo sapiens); assay: Activation of AMPK in human HepG2 cells assessed as induction of glucose consumption at 0.1 uM treated over 24 hrs by glucose oxidase method relative to control; type: cell-based; outline: as §1
[4] = molecular target: T1, AMP-activated protein kinase, AMPK (Homo sapiens); assay: Activation of AMPK in human HepG2 cells assessed as induction of glucose consumption at 1 uM treated over 24 hrs by glucose oxidase method relative to control; type: cell-based; outline: as §1
[5] = tested on: HepG2; assay: Induction of AMPKalpha phosphorylation at Thr172 residue in human HepG2 cells at 10 uM by Western blot analysis; type: cell-based
Outline: (§2)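 HepG2 cells were treated at 10 μM and lysed in pH 7.5 Tris buffer containing NaF, β-glycerophosphate, EDTA/EGTA, Triton X-100 and protease inhibitors, then cleared at 10,000 × g for 30 min at 4 °C. Equal lysate volumes were run on 8% SDS-PAGE and transferred to PVDF. Blots were probed for p-AMPKα (Thr172) and p-ACC (Ser79) with HRP secondary antibodies.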

[6] = tested on: HepG2; assay: Activation of AMPKalpha in human HepG2 cells assessed as ACC phosphorylation at Ser79 residue at 10 uM by Western blot analysis; type: cell-based; outline: as §2
[7] = molecular target: T1, AMP-activated protein kinase, AMPK (Homo sapiens); assay: Activation of AMPK in human HepG2 cells assessed as induction of glucose consumption treated over 24 hrs by glucose oxidase method; type: cell-based; outline: as §1
[8] = tested on: Mus musculus; assay: Hypoglycemic activity in db/db mouse assessed as decrease in blood glucose level at 30 mg/kg, po administered as single dose measured at 3 hrs post last dose (reference value: 0.0 +/- 4.1%); type: functional; parameters: scale not given: the % may be the effect or the level left
[9] = tested on: Mus musculus; assay: Hypoglycemic activity in db/db mouse assessed as decrease in blood glucose level at 30 mg/kg, po treated for 1 week measured at 3 hrs post last dose (reference value: 0.0 +/- 8.6%); type: functional; parameters: scale not given: the % may be the effect or the level left
[10] = tested on: Mus musculus; assay: Hypoglycemic activity in db/db mouse assessed as decrease in blood glucose level at 30 mg/kg, po treated for 2 week measured at 3 hrs post last dose (reference value: 0.0 +/- 4.0%); type: functional; parameters: scale not given: the % may be the effect or the level left
[11] = tested on: Mus musculus; assay: Hypoglycemic activity in db/db mouse assessed as decrease in blood glucose level at 30 mg/kg, po treated for 3 week measured at 3 hrs post last dose (reference value: 0.0 +/- 6.8%); type: functional; parameters: scale not given: the % may be the effect or the level left
[12] = tested on: Mus musculus; assay: Toxicity in db/db mouse assessed as increase in body weight at 30 mg/kg, po treated for 1 to 3 weeks measured at 3 hrs post last dose relative to control; type: organism-based; conditions: in vivo
[13] = tested on: Mus musculus; assay: Hypolipemic activity in db/db mouse assessed as plasma fasting triglyceride level at 30 mg/kg, po treated for 3 consecutive weeks (reference value: 0.70 to 0.97 mM); type: functional
[14] = tested on: Mus musculus; assay: Hypolipemic activity in db/db mouse assessed as total plasma cholesterol level at 30 mg/kg, po treated for 3 consecutive weeks (reference value: 6.05 to 6.98 mM); type: functional

SMILES	Activity [1]	Activity [5]	Activity [6]	other results
COc1ccc(S(=O)(=O)n2c3c(c4cc(OCc5ccccc5)ccc42)CC(C(=O)O)CC3)cc1 (configuration not stated)	60.3%			
CN(C)C(=N)NC(=N)N				Activity [2]: 60.4 to 63.7%
CC(Oc1ccc2c(c1)c1c(n2C(=O)c2ccc(Cl)cc2)CCC(C(=O)O)C1)c1ccccc1 (configuration not stated)	62.1 to 68.7%	Active	Active	Activity [3]: 4.89%; Activity [4]: 32.2%; Activity [7]: Dose-dependent effect
O=C(O)C1CCc2c(c3cc(OCc4ccccc4)ccc3n2C(=O)c2ccc(Cl)cc2)C1 (single isomer, unassigned; (-))	76.4 to 85.5%	Active	Active	Activity [3]: 12.9%; Activity [4]: 35.6%; Activity [7]: Dose-dependent effect
COc1ccc(S(=O)(=O)n2c3c(c4cc5c(cc42)OCO5)CC(C(=O)O)CC3)cc1 (configuration not stated)	40.3%			
Cc1nc(C)c(COc2ccc3c(c2)c2c(n3C(=O)c3ccc(Cl)cc3)CCC(C(=O)O)C2)nc1C (configuration not stated)	47.5%	Active	Active	
O=C(O)C1CCc2c(c3cc(OCc4ccccn4)ccc3n2C(=O)c2ccc(Cl)cc2)C1 (configuration not stated)	47.5%			
O=C(O)C1CCc2c(c3cc(OCc4ccccc4)ccc3n2C(=O)c2ccc(F)cc2)C1 (configuration not stated)	75.2%			
O=C(O)C1CCc2c(c3cc4c(cc3n2S(=O)(=O)c2ccc(Cl)cc2)OCO4)C1 (configuration not stated)	47.5%			
N#Cc1ccc(COc2ccc3c(c2)c2c(n3C(=O)c3ccc(Cl)cc3)CCC(C(=O)O)C2)cc1 (configuration not stated)	50.2 to 72.8%	Active	Active	Activity [3]: 9.65%; Activity [4]: 26.8%; Activity [7]: Dose-dependent effect
COc1ccc2c(c1)c1c(n2C(=O)c2ccc(Cl)cc2)CCC(C(=O)O)C1 (configuration not stated)	50.5%			
O=C(O)C1CCc2c(c3cc(OCc4ccccc4)ccc3n2S(=O)(=O)c2ccc(Cl)cc2)C1 (configuration not stated)	64.5%			Activity [8]: 15.5%; Activity [9]: 28.9%; Activity [10]: 16.3%; Activity [11]: 14.3%; Activity [12]: 3.7%; Activity [13]: 0.99 mM; Activity [14]: 6.91 mM
Cc1ccc(Cn2c3c(c4cc(OCc5ccccc5)ccc42)CC(C(=O)O)CC3)cc1 (configuration not stated)	42.2%			
